Experimental data collected from several papers.
Observed: cell growth or viability

With `CCN(CC)Cc1cc(Nc2ccnc3cc(Cl)ccc23)ccc1O` the IC50 was 17000 nM (SH-SY5Y; resazurin).
For `COc1cc2c3c(n(CCCNC(C)C)c(=O)c2cc1OC)-c1nc2c(cc1C3=O)OCO2`, the IC50 was 150 nM (SK-N-MC; MTS; 72 h).
The viability of `CC(C)(C)c1cnc(CSc2cnc(NC(=O)C3CCN(CCCCCSc4cccc5c4CN(C4CCC(=O)NC4=O)C5=O)CC3)s2)o1` (centres unmarked) is reported as 9.46% (HuT78; trypan blue; 0.25 µM, 48 h).
The IC50 of `CC(C)c1ccccc1[C@@H]1CCCN1C1CC2(CCN(c3ccc(C(=O)NS(=O)(=O)c4ccc(NC[C@H]5CC[C@](C)(O)CC5)c([N+](=O)[O-])c4)c(Oc4cnc5[nH]ccc5c4)c3)CC2)C1` is reported as 7430 nM (MM.1R; ATP luminescence; 48 h).
`Nc1ccc(/C=C/C(=O)N2CCc3c(oc4c(-c5ccc(F)cc5)cc(-c5ccc(C(=O)N6C[C@@H]7[C@H](C6)C7(F)F)nn5)cc34)C2)cn1` gave an IC50 of 300 nM (Pan02; CCK-8; 72 h).
`C#Cc1nc(C2=C(C)C(O)CC2)cs1` (centres unmarked) gave a CC50 of 960 nM (HT-1080).
The viability of `CC(C)(C)c1cnc(CSc2cnc(NC(=O)C3CCN(CCCCCCCCSc4cccc5c4CN(C4CCC(=O)NC4=O)C5=O)CC3)s2)o1` (centres unmarked) is reported as 22.4% (HuT78; trypan blue; 0.25 µM, 48 h).
With `CCN(CC)CCCC(C)Nc1ccnc2cc(Cl)ccc12` (centres unmarked) the IC50 was 44000 nM (SH-SY5Y; resazurin).
The IC50 of `O=C(C=Cc1ccccc1)Nc1cc(-c2ccnc(N3CCC(O)CC3)c2)ccn1` is reported as 528 nM (HCC1937; MTT; 72 h).
With `COc1cc(NC(C)CCCN)c2ncccc2c1` (centres unmarked) the IC50 was > 50000 nM (SH-SY5Y; resazurin).
`COc1cc2c3c(n(CCCn4ccnc4)c(=O)c2cc1OC)-c1nc2c(cc1C3=O)OCO2` gave an IC50 of 170 nM (SK-N-MC; MTS; 72 h).
The IC50 of `C[C@H]1[C@H](OC(=O)CCC(=O)O)O[C@@H]2O[C@@]3(C)CC[C@H]4[C@H](C)CC[C@@H]1[C@@]24OO3` is reported as 4600 nM (SH-SY5Y; resazurin).
For `Nc1ccc(/C=C/C(=O)N2CCc3c(oc4c(-c5ccc(F)cc5)cc(-c5ccc(C(=O)N6CCOCC6)nn5)cc34)C2)cn1`, the IC50 was 570 nM (Pan02; CCK-8; 72 h).
`C=CC(=O)NC1CCN(c2ncc3ncnc(Nc4ccc(Oc5ccc6c(c5)ncn6C)c(C)c4)c3n2)CC1` has an EC50 of 11 nM (KNS-62).
